# Assay outcomes deposited in PubChem BioAssay by The Scripps Research Institute Molecular Screening Center.
# OX1R antag-1: antagonists of human orexin 1 receptor; O43613; inhibition, % at 5 µM; 330,000 compounds, 0.43% hits; CHO/OX1R cells, Fluo-8 calcium fluorescence, orexin A;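 active means inhibition above its plate's threshold, mean inhibition of all tested compounds on the plate plus 3 SD, cut at about 37% in these data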
# OX1R antag-2: blocks the human orexin 1 receptor. O43613. OX1R-expressing cells, FRET antagonist read-out. AID 485270. inhibition, % at 6.6 µM. 330,000 compounds, 1.8% hits; in the data active means inhibition mostly above about 38%, no sharp cut-off; inactive means mostly below about 40%
# TAAR1 antagonist: human TAAR1 antagonism; Q96RJ0; CHO RD-HGA16 TAAR1, Fluo-8 calcium fluorescence, antagonist; inhibition, % at 3 µM; 360,000 compounds, 1.5% hits;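 active means inhibition above a per-plate cutoff, the mean inhibition of test compounds on that plate plus 3 SD, cut at about 49% in these data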
#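 Material: CHO RD-HGA16 cells bearing hTAAR1; compound dosing: one-point dosing, 3 µM nominal final; schedule: dye loading 75 min at 37 °C, then 30 min room temperature; measured by: calcium fluorescence with Fluo-8; control set: vehicle and agonist controls; replication: n of 1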
# CHO parental Ca: counter-screen for OX1R antagonists: effect in parental CHO cells; inhibition, % at 5.6 µM; parental CHO-K1, ATP-induced calcium, Fluo-8 fluorescence; 330,000 compounds, 0.63% hits;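 active means inhibition above that plate's mean sample inhibition plus 3 SD, cut at about 26% in these data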
#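 Test system: untransfected parental CHO cell line. Compound: one dose, 5.6 µM nominal. Detection: intracellular calcium via Fluo-8 no-wash fluorescent dye. Measure: % inhibition. Benchmarks: ATP-challenged DMSO wells low, unchallenged DMSO wells high.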
# GPR7 antagonist: blocks human GPR7 receptor signaling; P48145; GPR7-expressing cells, fluorescence antagonist assay; inhibition, % at 4.4 µM; 290,000 compounds, 1.1% hits; in the data active means inhibition above about 16%, passing the limit was not always enough;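 further: cells stimulated with the agonist NPW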
# Target sequence (P48145 whole entry, looked up): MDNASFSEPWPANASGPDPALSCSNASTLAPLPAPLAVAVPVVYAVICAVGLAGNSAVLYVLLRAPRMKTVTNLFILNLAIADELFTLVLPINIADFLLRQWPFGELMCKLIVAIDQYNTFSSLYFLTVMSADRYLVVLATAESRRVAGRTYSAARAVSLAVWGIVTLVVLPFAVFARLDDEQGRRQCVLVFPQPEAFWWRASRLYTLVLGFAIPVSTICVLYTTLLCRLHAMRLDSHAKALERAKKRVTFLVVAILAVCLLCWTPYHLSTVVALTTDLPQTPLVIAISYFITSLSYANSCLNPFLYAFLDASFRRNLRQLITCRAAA
# TAAR1 ag: agonists of human TAAR1. Q96RJ0. activation, % at 3 µM. CHO RD-HGA16 TAAR1, Fluo-8 calcium fluorescence; vehicle wells 0%, saturating PEA agonist 100%. 360,000 compounds, 0.99% hits;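 active means activation above the mean activation of all test compounds in the run plus 3 SD, cut at about 38% in these data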
#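 test system = CHO RD-HGA16 cells carrying human TAAR1 plus Gα16 | schedule = 17-24 h seeding, 75 min 37 °C dye, 30 min RT | compound dosing = 3 µM single concentration | control set = DMSO and PEA EC100 | replicates = n 1 | signal = Fluo-8 fluorescence, 5 s baseline then 140 s kinetic read | measure = percent activation vs PEA EC100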
# OX1R Fluo8 conf: OX1R (human) antagonism, confirmed. shares compounds with OX1R antag-1. CHO/OX1R cells, orexin A calcium Fluo-8 fluorescence. inhibition, % at 5 µM. 1,100 compounds, 38% hits. AID 492963; in the data active means inhibition above about 29%
# CHO Ca counter: counter-screen for OX1R antagonists: effect in parental CHO cells; inhibition, % at 5.6 µM; 1,100 compounds, 9.3% hits; parental CHO-K1, ATP-induced calcium, Fluo-8 fluorescence; shares compounds with OX1R antag-1;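 active means inhibition above a per-plate limit, the mean inhibition of that plate's test compounds plus 3 SD, cut at about 25% in these data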
# OX1R HTRF confirm: OX1R (human) antagonism, HTRF confirmed. inhibition, % at 6.6 µM. shares compounds with OX1R antag-2. 1,800 compounds, 49% hits. OX1R-expressing cells, HTRF antagonist assay; in the data active means inhibition above about 55%;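 further: CHO cells expressing OX1R stimulated with orexin A at about EC80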
# CHO-K1 HTRF: signal in parental CHO-K1 cells, OX1R antagonist counter-screen. shares compounds with OX1R antag-2. HTRF counterscreen. inhibition, % at 6.6 µM. 1,800 compounds, 48% hits. AID 493232; in the data active means inhibition above about 17%
# Numbers stand for hits; – = inactive; · = not tested or not shown. An excerpt weighted towards active compounds, which were near 4.6% of everything screened.
SMILES,OX1R antag-1,OX1R antag-2,TAAR1 antagonist,CHO parental Ca,GPR7 antagonist,TAAR1 ag,OX1R Fluo8 conf,CHO Ca counter,OX1R HTRF confirm,CHO-K1 HTRF
Cc1cccc(NC(=O)/C(C#N)=C\c2cn(CC(=O)O)c3ccccc23)c1,–,82.7,–,–,–,–,37.2,–,78.2,–
COc1ccc(C(=O)NNC(=S)Nc2ccccc2)cc1,–,–,–,–,–,–,·,·,·,·
CN(c1ccccc1)S(=O)(=O)c1cccc(NC(=O)COc2cccc([N+](=O)[O-])c2)c1,45.9,32.9,70.2,–,·,–,–,–,–,–
Oc1[nH]c2ccccc2c1N=Nc1ccc(F)cc1,–,–,–,–,–,–,·,·,·,·
COc1cccc(C2=CC(=O)C[C@H](c3ccc(Cl)cc3)C2)c1OC,–,–,–,–,·,–,·,·,·,·
COc1ccccc1C(=O)Nc1ccc2nc3n(c(=O)c2c1)CCCC3,–,94.7,–,–,–,–,30.6,–,97.1,–
COC(=O)[C@]12C[C@H](CC(=O)NCC34CC5CC(CC(C5)C3)C4)C(=O)N(CCC3=CCCCC3)C1=C[C@H](COCc1ccccc1)O[C@@H]2C,·,·,–,·,·,–,·,·,·,·
COc1cccc(N=Nc2c(=O)[nH]n3c(=O)cc(C)[nH]c23)c1,–,107.0,–,–,–,–,·,·,–,48.5
Cn1c2ccccc2c2cc(/C=N/NC(=O)c3ccc(O)cc3O)ccc21,–,91.5,·,–,–,·,–,25.0,73.3,–
CN(C)c1ccc(/C=N/NC(=O)COc2ccccc2)cc1,–,–,–,–,–,–,·,·,·,·
COc1ccc(-c2nc(/C=C3\C(C)=Nc4ccccc43)c(O)o2)cc1,–,–,–,–,–,–,–,–,·,·
COc1ccc2cc3c(N)c(C(=O)N4CCCC4)sc3nc2c1,–,98,–,–,–,–,·,·,89,–
COc1cccc(C2c3[nH]c4ccccc4c3C[C@H]3C(=O)N(c4ccccc4C(=O)N4CCCC4C(=O)O)C(=O)N23)c1 (some centres undefined),–,–,–,–,–,–,·,·,·,·
COc1ccc2nc(Nc3nc(C)c(C(C)=O)s3)sc2c1,–,80.8,–,–,–,–,·,·,–,–
CC(C)C(NS(=O)(=O)c1cccc2nsnc12)C(=O)N1CCn2c1nc1ccccc12 (centres undefined),–,134.1,–,–,–,–,–,–,92.2,–
Cc1ccc(NC2CCCN(C(=O)c3cccc(-c4ncc[nH]4)c3)C2)cc1C (centres undefined),–,92.8,–,–,–,–,65.2,–,91.6,–
Cc1ccc(NC(=O)c2ccc3ccccc3n2)nc1,–,86.9,–,–,–,–,37.9,–,97.1,–
O=C(O)CN1C(=O)/C(=C\c2cn(CC(=O)N3CCOCC3)c3ccccc23)SC1=S,–,100,–,–,–,–,·,·,–,49
Cc1cc(Br)c2c(c1)[C@](O)(c1cn(C)c3ccccc13)C(=O)N2C,·,·,–,·,·,–,·,·,·,·
COc1ccc(NC(=O)CN(C)S(=O)(=O)c2ccc3[nH]c(=O)oc3c2)cc1,–,55.9,–,–,–,–,–,–,–,–
Cc1csc(-c2nc3ccccc3n2C(C(=O)NC(C)(C)C)c2ccccc2)c1 (centres undefined),·,·,–,·,·,–,·,·,·,·
CSc1ccccc1OCc1cc(C(=O)N2CCSCC2)no1,–,–,–,–,–,–,·,·,·,·
O=[n+]1c2c(n([O-])c3cc(F)ccc31)CCCC2,–,82,–,–,–,–,·,·,–,54
Cc1cc(C)c2nc(N3CCN(C(=O)c4ccco4)CC3)sc2c1,–,82,–,–,·,–,·,·,–,–
Nc1nc2ccc(-c3nc4ccccc4o3)cc2s1,71.6,97.3,–,–,–,–,32.0,–,89.2,–
CCOC(=O)[C@@H](NC(=O)/C=C/[C@H]1O[C@@H](n2ccc(=O)[nH]c2=O)[C@H](O)[C@@H]1O)C(C)C,·,·,–,·,·,–,·,·,·,·
O=C(Nc1ccc2nc(-c3cccs3)[nH]c2c1)c1cccs1,–,93,–,–,–,–,·,·,–,–
O=S(=O)(NCCOc1ccccc1Cl)c1ccc2oc3ccccc3c2c1,54.8,99.0,–,–,–,–,–,–,66.0,–
O=C(NCCc1ccccc1)C1Cc2c(-c3ccc4c(c3)OCO4)ccnc2O1 (centres undefined),·,·,–,·,·,–,·,·,·,·
